Measured values taken from ChEMBL document CHEMBL5096186, “Design, Synthesis, and Biological Evaluation of Novel Pyrimido[4,5-b]indole Derivatives Against Gram-Negative Multidrug-Resistant Pathogens” (J Med Chem, 2021).
In brackets after ≈: the same amount, converted by molar mass.

Legend:
Pseudomonas aeruginosa [1] = assay: Antibacterial activity against multidrug resistant Pseudomonas aeruginosa strains 15 1 to 3 assessed as reduction in bacterial growth incubated for 18 to 20 hrs by CLSI based microdilution method; assay type: functional; conditions: time 18-20 hrs
Method in brief: (§1)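 Broth microdilution per CLSI. Compounds dissolved in DMSO (levofloxacin and meropenem in water) as 64 μg/mL stock, then serial twofold dilutions in broth giving 64 to 0.008 μg/mL. […] Clinical isolates tested as several strains per group; racemic GP-1 served as positive control; values given as MIC ranges.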

[2] = biological target: Voltage-gated inwardly rectifying potassium channel KCNH2 (Homo sapiens, UniProt Q12809); assay: Inhibition of hERG potassium channel assessed as […] at -80 mV holding potential incubated for 120 seconds by whole cell-automated voltage clamp analysis assay; assay type: toxicity
Method in brief: (§2)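 Automated whole-cell patch clamp, holding potential −80 mV. Voltage protocol applied every 20 s. Baseline set with external solution containing 0.1% DMSO and stabilised 3 min. Compound applied until steady state, at least 3 min, then washout. Maximum tested concentration 40 μM, or 3 μM for cisapride as positive control.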

[3] = test system: Staphylococcus epidermidis; assay: Antibacterial activity against methicillin-sensitive Staphylococcus epidermidis strains 15 1 to 4 assessed as reduction in bacterial growth incubated for 18 to 20 hrs by CLSI based microdilution method; assay type: functional; conditions: time 18-20 hrs; method in brief: as §1
[4] = biological target: hERG (KCNH2) potassium channel (Homo sapiens, UniProt Q12809); assay: Inhibition of hERG potassium channel assessed as maximum inhibition rate at 40 uM at -80 mV holding potential incubated for 120 seconds by whole cell-automated voltage clamp analysis assay relative to control; assay type: toxicity; conditions: time 120 sec; method in brief: as §2
Escherichia coli [5] = assay: Antibacterial activity against Escherichia coli ATCC 35218 strains 15 1 to 3 assessed as reduction in bacterial growth incubated for 18 to 20 hrs by CLSI based microdilution method; assay type: functional; conditions: time 18-20 hrs
Method in brief: (§3)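 CLSI broth microdilution. Compounds in DMSO (levofloxacin and meropenem in water), serial twofold dilutions in broth, 64 to 0.008 μg/mL. […] Results reported as MIC ranges across strains.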

Staphylococcus aureus [6] = assay: Antibacterial activity against methicillin-resistant Staphylococcus aureus strains 15 1 to 4 assessed as reduction in bacterial growth incubated for 18 to 20 hrs by CLSI based microdilution method; assay type: functional; conditions: time 18-20 hrs; method in brief: as §1
Staphylococcus aureus [7] = assay: Antibacterial activity against methicillin-sensitive Staphylococcus aureus strains 15 1 to 4 assessed as reduction in bacterial growth incubated for 18 to 20 hrs by CLSI based microdilution method; assay type: functional; conditions: time 18-20 hrs; method in brief: as §1
Escherichia coli [8] = assay: Antibacterial activity against ESBL-producing Escherichia coli ATCC 35218 strains 15 1 to 3 assessed as reduction in bacterial growth incubated for 18 to 20 hrs by CLSI based microdilution method; assay type: functional; conditions: time 18-20 hrs; method in brief: as §3
Klebsiella pneumoniae [9] = assay: Antibacterial activity agains wild type Klebsiella pneumoniae ATCC BAA-2470 assessed as reduction in bacterial growth incubated for 18 to 20 hrs by CLSI based microdilution method; assay type: functional; conditions: time 18-20 hrs; method in brief: as §1
Escherichia coli [10] = assay: Antibacterial activity against multidrug resistant wild type Escherichia coli NCTC 13353 assessed as reduction in bacterial growth incubated for 18 to 20 hrs by CLSI based microdilution method; assay type: functional; conditions: time 18-20 hrs; method in brief: as §1
Pseudomonas aeruginosa [11] = assay: Antibacterial activity against wild type Pseudomonas aeruginosa ATCC 27853 assessed as reduction in bacterial growth incubated for 18 to 20 hrs by CLSI based microdilution method; assay type: functional; conditions: time 18-20 hrs; method in brief: as §3
Klebsiella pneumoniae [12] = assay: Antibacterial activity agains wild type Klebsiella pneumoniae ATCC BAA-1705 assessed as reduction in bacterial growth incubated for 18 to 20 hrs by CLSI based microdilution method; assay type: functional; conditions: time 18-20 hrs; method in brief: as §3
Acinetobacter baumannii [13] = assay: Antibacterial activity against wild type Acinetobacter baumannii NCTC 13304 assessed as reduction in bacterial growth incubated for 18 to 20 hrs by CLSI based microdilution method; assay type: functional; conditions: time 18-20 hrs; method in brief: as §1
Klebsiella pneumoniae [14] = assay: Antibacterial activity against KPC2-producing multidrug resistant Klebsiella pneumoniae assessed as reduction in bacterial growth incubated for 18 to 20 hrs by CLSI based microdilution method; assay type: functional; conditions: time 18-20 hrs; method in brief: as §1
Escherichia coli [15] = assay: Antibacterial activity against ESBL-producing multidrug resistant Escherichia coli assessed as reduction in bacterial growth incubated for 18 to 20 hrs by CLSI based microdilution method; assay type: functional; conditions: time 18-20 hrs; method in brief: as §1
Escherichia coli [16] = assay: Antibacterial activity against multidrug resistant wild type Escherichia coli ATCC BAA-2340 assessed as reduction in bacterial growth incubated for 18 to 20 hrs by CLSI based microdilution method; assay type: functional; conditions: time 18-20 hrs; method in brief: as §1
Acinetobacter baumannii [17] = assay: Antibacterial activity agains OXA23-producing multidrug resistant Acinetobacter baumannii assessed as reduction in bacterial growth incubated for 18 to 20 hrs by CLSI based microdilution method; assay type: functional; conditions: time 18-20 hrs; method in brief: as §1
Pseudomonas aeruginosa [18] = assay: Antibacterial activity against IMP4-producing multidrug resistant Pseudomonas aeruginosa assessed as reduction in bacterial growth incubated for 18 to 20 hrs by CLSI based microdilution method; assay type: functional; conditions: time 18-20 hrs; method in brief: as §1

Chain of Voltage-gated inwardly rectifying potassium channel KCNH2 (Q12809 whole entry): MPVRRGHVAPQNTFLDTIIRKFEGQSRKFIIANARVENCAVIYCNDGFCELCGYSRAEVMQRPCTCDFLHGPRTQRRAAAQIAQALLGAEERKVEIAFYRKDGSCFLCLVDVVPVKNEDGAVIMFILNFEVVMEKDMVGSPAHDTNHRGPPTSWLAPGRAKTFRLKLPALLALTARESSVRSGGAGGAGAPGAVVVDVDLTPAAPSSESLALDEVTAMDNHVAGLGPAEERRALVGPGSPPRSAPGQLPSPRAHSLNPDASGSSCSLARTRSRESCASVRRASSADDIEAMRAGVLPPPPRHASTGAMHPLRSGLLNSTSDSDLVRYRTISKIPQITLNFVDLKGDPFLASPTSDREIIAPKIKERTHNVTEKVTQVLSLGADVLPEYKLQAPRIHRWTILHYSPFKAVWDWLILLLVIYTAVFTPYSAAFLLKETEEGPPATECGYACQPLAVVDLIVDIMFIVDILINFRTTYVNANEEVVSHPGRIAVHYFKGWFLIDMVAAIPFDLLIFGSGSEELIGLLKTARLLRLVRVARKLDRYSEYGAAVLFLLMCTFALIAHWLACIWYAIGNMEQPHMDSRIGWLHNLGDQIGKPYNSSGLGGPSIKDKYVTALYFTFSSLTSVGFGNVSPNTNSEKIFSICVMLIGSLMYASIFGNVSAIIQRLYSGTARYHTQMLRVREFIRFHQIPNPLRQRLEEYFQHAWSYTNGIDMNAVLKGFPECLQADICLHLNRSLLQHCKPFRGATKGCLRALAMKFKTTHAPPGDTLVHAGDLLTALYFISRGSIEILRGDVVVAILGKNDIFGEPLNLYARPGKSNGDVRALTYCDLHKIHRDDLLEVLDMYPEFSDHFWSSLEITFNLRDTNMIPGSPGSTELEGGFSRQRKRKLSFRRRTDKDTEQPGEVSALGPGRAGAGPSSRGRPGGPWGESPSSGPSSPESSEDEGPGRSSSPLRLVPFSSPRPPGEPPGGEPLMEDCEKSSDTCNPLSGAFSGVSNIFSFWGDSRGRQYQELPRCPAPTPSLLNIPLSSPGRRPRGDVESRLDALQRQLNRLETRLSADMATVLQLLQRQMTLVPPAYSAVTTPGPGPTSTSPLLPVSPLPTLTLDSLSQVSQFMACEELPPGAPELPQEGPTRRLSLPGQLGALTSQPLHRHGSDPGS
Chain of hERG (KCNH2) potassium channel (Q12809 whole entry): as above

SMILES	MIC (Pseudomonas aeruginosa [1])	IC50 [2]	MIC [3]	inhibition at 2 min, 40 µM [4]	MIC (Escherichia coli [5])	MIC (Staphylococcus aureus [6])	MIC (Staphylococcus aureus [7])	MIC (Escherichia coli [8])	MIC (Klebsiella pneumoniae [9])	MIC (Escherichia coli [10])	MIC (Pseudomonas aeruginosa [11])	MIC (Klebsiella pneumoniae [12])	MIC (Acinetobacter baumannii [13])	MIC (Klebsiella pneumoniae [14])	MIC (Escherichia coli [15])	MIC (Escherichia coli [16])	MIC (Acinetobacter baumannii [17])	MIC (Pseudomonas aeruginosa [18])
CNc1cc(F)cc2c1[nH]c1nc(Oc3cnc(C)nc3)nc(N3CCC(=C(F)CN)CC3)c12	> 8 µg/mL	18.4 µM	< 0.008 µg/mL	70.4%	0.06 µg/mL (≈ 0.129 µM)	0.015 µg/mL (≈ 0.0322 µM)	0.015 µg/mL (≈ 0.0322 µM)	0.5 µg/mL (≈ 1.07 µM)	–	–	–	–	–	–	–	–	–	–
CNc1cc(F)cc2c1[nH]c1nc(Oc3cnc(C)nc3)nc(N3CC/C(=C(\F)CN)C3)c12	2 µg/mL (≈ 4.42 µM)	> 40 µM	< 0.008 µg/mL	41.6%	< 0.06 µg/mL	0.008 µg/mL (≈ 0.0177 µM)	< 0.008 µg/mL	0.015 µg/mL (≈ 0.0332 µM)	–	–	–	–	–	–	–	–	–	–
CNc1cc(F)cc2c1[nH]c1nc(Oc3cnc(C)nc3)nc(N3CC(=C(C)CN)C3)c12	> 4 µg/mL	> 40 µM	< 0.008 µg/mL	4.8%	0.06 µg/mL (≈ 0.138 µM)	–	< 0.008 µg/mL	2 µg/mL (≈ 4.6 µM)	–	–	–	–	–	–	–	–	–	–
CNc1cc(F)cc2c1[nH]c1nc(Oc3cnc(C)nc3)nc(N3CC(=CC(C)O)C3)c12 (stereo not given)	> 16 µg/mL	–	< 0.008 µg/mL	–	0.125 µg/mL (≈ 0.287 µM)	–	< 0.008 µg/mL	0.5 µg/mL (≈ 1.15 µM)	–	–	–	–	–	–	–	–	–	–
CCC(CN)=C1CN(c2nc(S(C)(=O)=O)nc3[nH]c4c(NC)cc(F)cc4c23)C1	> 16 µg/mL	–	> 16 µg/mL	–	> 16 µg/mL	–	> 16 µg/mL	> 16 µg/mL	–	–	–	–	–	–	–	–	–	–
CCC(CN)=C1CN(c2nc(Oc3cnc(C(C)(C)O)nc3)nc3[nH]c4c(NC)cc(F)cc4c23)C1	> 16 µg/mL	–	< 0.008 µg/mL	–	0.5 µg/mL (≈ 1.02 µM)	–	< 0.008 µg/mL	1 µg/mL (≈ 2.03 µM)	–	–	–	–	–	–	–	–	–	–
CCC(CN)=C1CN(c2nc(Oc3cnc(C)nc3)nc3[nH]c4c(NC)cc(F)c(F)c4c23)C1	> 64 µg/mL	–	< 0.03 µg/mL	–	0.5 µg/mL (≈ 1.07 µM)	0.25 µg/mL (≈ 0.536 µM)	0.25 µg/mL (≈ 0.536 µM)	64 µg/mL (≈ 137 µM)	–	–	–	–	–	–	–	–	–	–
CNc1cc(F)cc2c1[nH]c1nc(Oc3cnc(C)nc3)nc(N3CC/C(=C(/F)CN)C3)c12	2 µg/mL (≈ 4.42 µM)	–	< 0.008 µg/mL	–	0.06 µg/mL (≈ 0.133 µM)	0.008 µg/mL (≈ 0.0177 µM)	< 0.008 µg/mL	0.125 µg/mL (≈ 0.276 µM)	–	–	–	–	–	–	–	–	–	–
[2H]C([2H])([2H])Nc1cc(F)cc2c1[nH]c1nc(Oc3cnc(C(C)O)nc3)nc(N3CC(=C(CC)CN)C3)c12 (stereo not given)	–	–	–	–	–	–	–	–	8 µg/mL (≈ 16.6 µM)	1 µg/mL (≈ 2.08 µM)	8 µg/mL (≈ 16.6 µM)	8 µg/mL (≈ 16.6 µM)	2 µg/mL (≈ 4.15 µM)	4 µg/mL (≈ 8.31 µM)	4 µg/mL (≈ 8.31 µM)	2 µg/mL (≈ 4.15 µM)	2 µg/mL (≈ 4.15 µM)	16 µg/mL (≈ 33.2 µM)
C[C@@H](O)[C@H]1C(=O)N2C(C(=O)O)=C(S[C@@H]3CN[C@H](C(=O)N(C)C)C3)[C@H](C)[C@H]12 [MEROPENEM]	–	–	–	–	–	–	–	–	16 µg/mL (≈ 41.7 µM)	0.06 µg/mL (≈ 0.156 µM)	1 µg/mL (≈ 2.61 µM)	16 µg/mL (≈ 41.7 µM)	> 32 µg/mL	≥ 64 µg/mL	0.25 µg/mL (≈ 0.652 µM)	4 µg/mL (≈ 10.4 µM)	> 32 µg/mL	8 µg/mL (≈ 20.9 µM)
[2H]C([2H])([2H])Nc1cc(F)cc2c1[nH]c1nc(Oc3cnc(C)nc3)nc(N3CC(=C(C)[C@H](C)N)C3)c12	–	–	–	–	–	–	–	–	2 µg/mL (≈ 4.43 µM)	0.125 µg/mL (≈ 0.277 µM)	2 µg/mL (≈ 4.43 µM)	8 µg/mL (≈ 17.7 µM)	0.5 µg/mL (≈ 1.11 µM)	2 µg/mL (≈ 4.43 µM)	0.5 µg/mL (≈ 1.11 µM)	0.5 µg/mL (≈ 1.11 µM)	0.5 µg/mL (≈ 1.11 µM)	8 µg/mL (≈ 17.7 µM)
